The source of these data is ChEMBL document CHEMBL3124927, “New C(4)- and C(1)-derivatives of furo[3,4-c]pyridine-3-ones and related compounds: evidence for site-specific inhibition of the constitutive proteasome and its immunoisoform” (Bioorg Med Chem Lett, 2014).

Assay [1] can be described thus: Inhibition of 20s constitutive proteasome beta 1 subunit caspase-like activity in rabbit erythrocytes using Z-LLE-betaNA as substrate incubated for 15 mins prior to substrate addition measured after 45 mins by fluorescence assay. The format is cell-based, Oryctolagus cuniculus. Summed up: (§1)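 Purified rabbit erythrocyte constitutive 20S fraction, 0.27 nM enzyme, pre-incubated 15 min with or without inhibitor before substrate addition. Buffer pH 7.5: 20 mM Tris, 1 mM DTT, 10% glycerol, 0.02% (w/v) SDS. Fluorescence read-out. IC50 is from a percent inhibition versus concentration plot, fitted with a Hill-type equation.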

A short description of assay [2]: Inhibition of 20s constitutive proteasome beta 5 subunit chymotrypsin-like activity in rabbit erythrocytes using Suc-LLVY-AMC as substrate incubated for 15 mins prior to substrate addition measured after 45 mins by fluorescence assay. The format is cell-based, Oryctolagus cuniculus. The method, boiled down:
as §1

A short description of assay [3]: Inhibition of 20s constitutive proteasome beta 2 subunit trypsin-like activity in rabbit erythrocytes using Boc-LRR-AMC as substrate incubated for 15 mins prior to substrate addition measured after 45 mins by fluorescence assay. The format is cell-based, Oryctolagus cuniculus. Summed up:
(§2)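 Purified rabbit erythrocyte constitutive 20S fraction, 0.27 nM enzyme, pre-incubated 15 min with or without inhibitor, then Boc-LRR-AMC added. Buffer at pH 7.5. Fluorescence read-out. IC50 is from a plot of percent inhibition against inhibitor concentration, Hill-equation fit.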

Assay [4] addresses T1, Calpain-1 catalytic subunit (Homo sapiens) (UniProt P07384).
T1 sequence (whole entry): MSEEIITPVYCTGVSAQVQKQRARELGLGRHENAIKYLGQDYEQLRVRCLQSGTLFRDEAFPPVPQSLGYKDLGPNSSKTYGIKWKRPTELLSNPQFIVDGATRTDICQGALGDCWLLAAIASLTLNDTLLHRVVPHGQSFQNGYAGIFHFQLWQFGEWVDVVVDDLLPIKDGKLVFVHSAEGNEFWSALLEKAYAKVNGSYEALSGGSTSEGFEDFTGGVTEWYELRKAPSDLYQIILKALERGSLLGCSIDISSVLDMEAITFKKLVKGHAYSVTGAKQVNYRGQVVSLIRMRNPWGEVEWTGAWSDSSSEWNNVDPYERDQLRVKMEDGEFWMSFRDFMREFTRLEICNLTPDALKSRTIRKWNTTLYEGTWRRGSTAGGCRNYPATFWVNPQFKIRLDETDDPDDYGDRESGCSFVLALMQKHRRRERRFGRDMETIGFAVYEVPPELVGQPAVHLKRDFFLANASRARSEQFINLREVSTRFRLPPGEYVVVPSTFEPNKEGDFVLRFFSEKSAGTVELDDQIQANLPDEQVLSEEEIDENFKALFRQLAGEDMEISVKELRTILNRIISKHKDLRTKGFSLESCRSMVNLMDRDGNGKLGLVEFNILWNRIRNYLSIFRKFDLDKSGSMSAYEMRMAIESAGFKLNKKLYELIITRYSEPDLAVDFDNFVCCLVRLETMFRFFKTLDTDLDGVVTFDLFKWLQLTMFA
Nature of the assay: Inhibition of human calpain-1 using Suc-LLVY-AMC as substrate by fluorescence assay. The method, boiled down: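 Human calpain I fraction, Suc-LLVY-AMC substrate, at 25 °C in 50 mM Tris, 10 mM DTT with CaCl2, pH 7.2. Fluorescence read-out. IC50 is from percent inhibition versus inhibitor concentration.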

For assay [5], the target named is Cathepsin B (Homo sapiens) (UniProt P07858). Put plainly: Inhibition of human cathepsin B using Z-RR-AMC as substrate by fluorescence assay. The method, boiled down: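 Human cathepsin B fraction, Z-RR-AMC substrate, at 37 °C in 352 mM KH2PO4, 48 mM Na2HPO4, 1 mM EDTA, 1 mM DTT, pH 6. Fluorescence read-out. IC50 is from percent inhibition versus inhibitor concentration.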

The species named for assay [6] is Oryctolagus cuniculus. Put plainly: Inhibition of 20s constitutive proteasome beta 5 subunit chymotrypsin-like activity in rabbit erythrocytes using Suc-LLVY-AMC as substrate at 100 uM incubated for 15 mins prior to substrate addition measured after 45 mins by fluorescence assay relative to control. It counts as cell-based. Summed up:
as §1

For assay [7], the species on record is Oryctolagus cuniculus. Put plainly: Inhibition of 20s constitutive proteasome beta 2 subunit trypsin-like activity in rabbit erythrocytes using Boc-LRR-AMC as substrate at 100 uM incubated for 15 mins prior to substrate addition measured after 45 mins by fluorescence assay relative to control. The format is cell-based. The method, boiled down:
as §2

Molecules are shown by their SMILES. Activity calls are given as the source filed them. The calls are words filed in the database; no cut-off is given here.

In general, IC50 refers to the concentration that inhibits the measured activity by half. On to `CC12CCCC=C1c1c(nc[nH]c1=O)O2` (stereo unspecified), for which the IC50 entry in assay [1], in assay [2] and in assay [3] was “Not Active” throughout.

Broadly, the inhibition is the percentage by which the read-out fell short of the control. On to `CCOC(=O)C1=C(/C=C/N(C)C)C(C)(C)OC1=O`, for which the inhibition entry in assay [4] and in assay [5] was “inactive” in each case. The IC50 entry in assay [1], in assay [2] and in assay [3] was “Not Active” throughout.

Turning to `CC1(C)OC(=O)c2c1ccnc2NCC(O)COc1ccc(F)cc1` (stereo unspecified), the inhibition result in assay [4] and in assay [5] was “inactive” each time. The inhibition in assay [6] was determined as 29%. The IC50 entry in assay [1] and in assay [3] was “Not Active” throughout.

`C=C1c2c(ncn(C)c2=O)OC12CCCCC2` showed an inhibition in assay [6] of 30%. In addition, the IC50 entry in assay [1] and in assay [3] was “Not Active” throughout.

Take `C=C1c2c(ncn(CC(O)COc3ccccc3)c2=O)OC1(C)C` (stereo unspecified): the IC50 entry in assay [1], in assay [2] and in assay [3] was “Not Active” throughout.

`CC1(C)OC(=O)c2c1ccnc2O`: the inhibition result in assay [4] and in assay [5] was “inactive” each time. For the same compound, the half-inhibitory concentration (IC50) is 16.7 µM in assay [1] (read-out: IC50), “Not Active” in assay [2] and “Not Active” in assay [3].

As for `Cc1ccc(OCC(O)CNc2nccc3c2C(=O)OC3(C)C)cc1` (stereo unspecified), the inhibition entry in assay [4] and in assay [5] was “inactive” in each case. Also, the inhibition in assay [6] came out at 36.5%. In addition, the values for the IC50 result in assay [1] and in assay [3] (read-out: IC50) were “Not Active” and 60.8 µM, respectively.

Turning to `Cc1sc2ncn(CCc3ccc(Cl)cc3)c(=O)c2c1C`, the IC50 entry in assay [1] is “Not Active”; in assay [2], “Not Active”; in assay [3] (read-out: IC50), 56 µM.

As for `O=C1OC2(CCCCC2)c2ccnc(O)c21`, the inhibition entry in assay [4] and in assay [5] was “inactive” each time. The IC50 in assay [1] (read-out: IC50) was 27.8 µM; in assay [2] it was “Not Active”; in assay [3], “Not Active”.

Take `CCC1(C)OC(=O)c2c1ccnc2N` (stereo unspecified): the inhibition result in assay [4] and in assay [5] was “inactive” each time. The compound further showed an inhibition in assay [6] of 21.5%. The concentration for half-maximal inhibition (IC50) is 7 µM in assay [1] (read-out: IC50) and “Not Active” in assay [3].

Turning to `CC(N)C1=C(c2ccccc2)C(C)(C)OC1=O` (stereo unspecified), the inhibition entry in assay [4] and in assay [5] was “inactive” throughout. Besides, the 50% inhibitory concentration (IC50) result in assay [1], in assay [2] and in assay [3] was “Not Active” in each case.

For `CC1(C)OC(=O)c2c1ccnc2NCC(O)COc1ccccc1` (stereo unspecified), the inhibition result in assay [4] and in assay [5] was “inactive” each time. The IC50 is 48.1 µM in assay [1] (read-out: IC50), “Not Active” in assay [2] and “Not Active” in assay [3].

Turning to `Cc1nccc2c1C(=O)OC2(C)C`, the inhibition result in assay [4] and in assay [5] was “inactive” in each case. The IC50 entry in assay [1] is “Not Active”; in assay [2], “Not Active”; in assay [3] (read-out: IC50), 88 µM.

For `Cc1cc(=O)oc2cc[nH]c(=O)c12`, the inhibition result in assay [4] and in assay [5] was “inactive” each time. The values for the IC50 result in assay [1], in assay [2] (read-out: IC50) and in assay [3] (read-out: IC50) were “Not Active”, 29.4 µM and 8.7 µM, respectively.

As for `Cc1sc2ncn(CCc3ccccc3)c(=O)c2c1C`, the inhibition in assay [7] stood at 42%. Besides, the IC50 entry in assay [1] and in assay [2] was “Not Active” each time.

With `C=C1c2c(nc[nH]c2=O)OC1(C)c1ccccc1` (stereo unspecified), the 50% inhibitory concentration (IC50) entry in assay [1], in assay [2] and in assay [3] was “Not Active” throughout.

Take `C=C1c2c(ncn(CC(O)CN3CCOCC3)c2=O)OC1(C)C` (stereo unspecified): the inhibition in assay [6] was 33%. Besides, the IC50 result in assay [1] and in assay [3] was “Not Active” throughout.

`C[C@@]12OC(=O)[C@]1([C@@H](O)[C@@H]1C=CCCC1)NC(=O)[C@@H]2CCCl` [MARIZOMIB]: the figures for the IC50 in assay [1] (read-out: IC50), in assay [2] (read-out: IC50) and in assay [3] (read-out: IC50) were 0.46 µM, 0.0026 µM and 0.021 µM, respectively.

Take `Nc1nccc2c1C(=O)OC21CCCCC1`: the inhibition entry in assay [4] and in assay [5] was “inactive” in each case. In addition, the IC50 in assay [1] (read-out: IC50) was 8.4 µM; in assay [2], “Not Active”; in assay [3], “Not Active”.

For `O=c1c2c(-c3ccc(Cl)cc3)csc2ncn1CCc1ccccc1`, the inhibition in assay [7] was 48%. The IC50 result in assay [1] and in assay [2] was “Not Active” throughout.

`Cc1ccc(CCn2cnc3sc(C)c(C)c3c2=O)cc1`: the 50% inhibitory concentration (IC50) entry in assay [1], in assay [2] and in assay [3] was “Not Active” throughout.

`CC1(C)OC(=O)C(C(N)=O)=C1/C=C/c1ccccc1`: the inhibition result in assay [4] and in assay [5] was “inactive” each time. The IC50 result in assay [1], in assay [2] and in assay [3] was “Not Active” each time.

As for `C=C1c2c(ncn(CCCN3CCOCC3)c2=O)OC1(C)C`, the inhibition in assay [7] was 48%. Further, the IC50 entry in assay [1] and in assay [2] was “Not Active” throughout.

Compound `CC1(C)OC(=O)c2c1ccnc2N` yielded an inhibition in assay [7] of 35%. Also, the inhibition result in assay [4] and in assay [5] was “inactive” in each case. Besides, the half-inhibitory concentration (IC50) in assay [1] (read-out: IC50) is 7.9 µM; in assay [2], “Not Active”.

`Cc1sc2ncn(CCCN3CCOCC3)c(=O)c2c1C` displayed an inhibition in assay [7] of 53%. The concentration for half-maximal inhibition (IC50) result in assay [1] and in assay [2] was “Not Active” throughout.

With `C=C1c2c(ncn(CCO)c2=O)OC1(C)C`, the IC50 entry in assay [1], in assay [2] and in assay [3] was “Not Active” throughout.

As to `C=C1c2c(ncn(-c3ccc(Br)cc3)c2=O)OC1(C)C`, the inhibition in assay [7] worked out at 29%. Besides, the IC50 entry in assay [1] and in assay [2] was “Not Active” in each case.

With `Cc1nccc2c1C(=O)OC21CCCCC1`, the inhibition result in assay [4] and in assay [5] was “inactive” throughout. Moreover, the IC50 is 16.1 µM in assay [1] (read-out: IC50), “Not Active” in assay [2] and “Not Active” in assay [3].

For `C=C1c2c(nc[nH]c2=O)OC1(C)C`, the half-inhibitory concentration (IC50) result in assay [1] was “Not Active”; in assay [2] it was “Not Active”; in assay [3] (read-out: IC50) it was 59 µM.

In the case of `O=c1c2c(-c3ccc(Cl)cc3)csc2ncn1CCc1ccc(Cl)cc1`, the inhibition in assay [7] came out at 52%. Besides, the IC50 entry in assay [1] and in assay [2] was “Not Active” in each case.

As to `CC1(C)OC(=O)C(C(N)=S)=C1c1ccccc1`, the inhibition entry in assay [4] and in assay [5] was “inactive” throughout. For the same compound, the IC50 entry in assay [1], in assay [2] and in assay [3] was “Not Active” in each case.

For the compound `O=c1[nH]ccc2c1c(=O)oc1ccccc12`, the inhibition result in assay [4] and in assay [5] was “inactive” throughout. For the same compound, the IC50 entry in assay [1], in assay [2] and in assay [3] was “Not Active” throughout.

The compound `C=C1c2c(ncn(CCCn3ccnc3)c2=O)OC1(C)C` returned an inhibition in assay [7] of 56%. The IC50 was 47 µM in assay [1] (read-out: IC50) and “Not Active” in assay [2].
